Published values pooled from the literature.
Lines come from different studies, so protocols differ.
Target: G protein-coupled receptor kinase 3 (GRK3, Homo sapiens, UniProt P35626)
Residues used in one study (P35626 1-688): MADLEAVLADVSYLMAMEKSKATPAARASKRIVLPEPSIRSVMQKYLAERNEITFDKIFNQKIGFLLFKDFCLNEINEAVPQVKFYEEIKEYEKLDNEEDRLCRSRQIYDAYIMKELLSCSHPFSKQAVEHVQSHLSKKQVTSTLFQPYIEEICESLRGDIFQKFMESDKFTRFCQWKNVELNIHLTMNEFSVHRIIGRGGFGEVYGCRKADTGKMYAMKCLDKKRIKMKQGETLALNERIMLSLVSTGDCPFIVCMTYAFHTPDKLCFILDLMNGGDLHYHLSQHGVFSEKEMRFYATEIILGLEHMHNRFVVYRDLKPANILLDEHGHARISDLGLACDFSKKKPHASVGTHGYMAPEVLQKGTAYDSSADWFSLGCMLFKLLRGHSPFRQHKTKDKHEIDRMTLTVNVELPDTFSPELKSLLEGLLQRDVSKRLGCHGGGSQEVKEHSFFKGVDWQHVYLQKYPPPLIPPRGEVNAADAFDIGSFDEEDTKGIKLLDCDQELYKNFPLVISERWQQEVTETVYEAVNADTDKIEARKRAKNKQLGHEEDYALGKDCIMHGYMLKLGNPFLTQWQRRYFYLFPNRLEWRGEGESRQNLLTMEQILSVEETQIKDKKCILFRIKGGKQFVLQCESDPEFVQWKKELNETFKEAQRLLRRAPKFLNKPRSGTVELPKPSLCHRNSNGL

Cn1c2c(c3ccccc31)C(C#N)C(C)(C)NC2=O (centres unmarked) — ΔTm (thermal stability, DSF; 10 µM): 0.2 °C
CN(c1ccnc(CNc2nc(Nc3ccc4c(c3)CC(=O)N4)ncc2C(F)(F)F)n1)S(C)(=O)=O — remaining binding (cell-free assay, competition with immobilised ligand; 1 µM): 91%
CC(C)(C)c1nc2c(s1)c1nc(N)ncc1c1ccc(NS(=O)(=O)c3c(F)cccc3F)c(F)c12 — remaining activity (enzyme activity, inhibitor, radiometric; 1 µM): 96%
Cc1ccc(C(=O)NCc2ccsc2)cc1C#Cc1cn(C(C)C)c2ncnc(N)c12 — activity vs control (enzyme activity, inhibitor; 1 µM): 105%
O=C(Nc1cnn(-c2csc(C(=O)NC3COC3)c2)c1)Nc1ccccc1Cl — remaining activity (enzyme activity, inhibitor; 5 µM): 102%
CCOc1cc(-c2nncn2C)ccc1Nc1ncc2cc(C)nc(NCC(C)(C)C)c2n1 — inhibition (enzyme activity, inhibitor, FRET; 1 µM): < 15%
N#CC1c2c([nH]c3c(Cl)c(Cl)ccc23)C(=O)NC12CCCCC2 (racemic) — ΔTm (thermal stability, DSF; 10 µM): 0.7 °C
CS(=O)(=O)N1CCCC(NC(=O)[C@H](CCC2CCCCC2)NC(=O)c2ccc(CNc3ncnc4c3nnn4-c3ccccc3)cc2)C1 (some centres unmarked) — remaining binding (cell-free assay, competition with immobilised ligand; 0.1 µM): 100%
CCN1CCC2(CC1)NC(=O)c1c(c3ccc(Cl)c(Cl)c3n1C)C2C#N (racemic) — ΔTm (thermal stability, DSF; 10 µM): 0.8 °C
COc1ccc2cc(OCC3(C(=O)O)CN(C(=O)c4ccc(F)cc4)C3)ccc2c1 — remaining binding (cell-free assay, competition with immobilised ligand; 1 µM): 67%
Cn1c2c(c3ccc(Cl)c(Cl)c31)C(C#N)C(C)(C)NC2=O (centres unmarked) — ΔTm (thermal stability, DSF; 10 µM): 0.6 °C
CS(=O)(=O)c1cc(C2(NC(=O)c3cncc4c3cnn4-c3ccc(F)cc3)CC2)ccn1 — remaining binding (cell-free assay, competition with immobilised ligand; 1 µM): 100%
O=C1Nc2ccc(Cl)cc2C1=Cc1cc(Cl)c(O)c(Cl)c1 — remaining signal (cell-free assay; 0.5 µM): 102%
COc1cc2ncnc(Nc3ccc(Oc4ccccc4)c(C)c3C)c2cc1OC — inhibition (enzyme activity, inhibitor; 1 µM): -2%
Cn1c2c(Cl)c(Cl)ccc2c2cc[nH]c(=O)c21 — ΔTm (thermal stability, DSF; 10 µM): -0.3 °C
NS(=O)(=O)c1cc(NC(=O)Cc2ccccc2)ccc1Oc1cccc(Cl)c1 — remaining binding (cell-free assay, competition with immobilised ligand; 1 µM): 100%
O=C1NC(=O)c2cc(Nc3ccc(F)cc3)c(Nc3ccc(F)cc3)cc21 — remaining signal (cell-free assay; 0.5 µM): 104%
Cn1c2c(c3ccc(Cl)c(Cl)c31)C(C#N)C1(CCOCC1)NC2=O (centres unmarked) — ΔTm (thermal stability, DSF; 10 µM): 0 °C
O=C(O)[C@H]1[C@H](Cn2nnc3ccccc3c2=O)CC[C@@H]1C(=O)c1ccc(OCCC2CCOCC2)cc1 — remaining binding (cell-free assay, competition with immobilised ligand; 1 µM): 100%
Cc1ccc(C(=O)Nc2ccc(CN3CCN(C)CC3)c(C(F)(F)F)c2)cc1C#Cc1cnc2cccnn12 — remaining activity (enzyme activity, inhibitor; 23.5 nM): 76%
